Experimental data from different studies.
pIC50: −log10 of the molar value.
Cell line: HEK293
Observed: cell growth or viability

Compound | method | tested at | time | endpoint | result
Cc1c2ccncc2c(C)c2c1[nH]c1ccc(OCCN(C)C)cc12 | MTS | – | – | pIC50 | 5.50
O=P(O)(O)c1cc2c(O)c(c1)Cc1cc(P(=O)(O)O)cc(c1O)Cc1cc(P(=O)(O)O)cc(c1O)Cc1cc(P(=O)(O)O)cc(c1O)Cc1cc(P(=O)(O)O)cc(c1O)Cc1cc(P(=O)(O)O)cc(c1O)Cc1cc(P(=O)(O)O)cc(c1O)Cc1cc(P(=O)(O)O)cc(c1O)C2 | MTT | – | 24 h | CC50 | 608 µM
C[C@@H](c1cc(Cl)cc(Cl)c1)N(C)c1ncc2c(N)nc(N)nc2n1 | MTT | – | 24 h | CC50 | 31.2 µM
CC1c2cc(c(O)cc2O)C(C)c2cc(c(O)cc2O)C(C)c2cc(c(O)cc2O)C(C)c2cc1c(O)cc2O (stereo not drawn) | ATP luminescence | – | 24 h | CC50 | 21.2 µM
Cc1ccc2oc(-c3cc(NC(=O)Cc4ccccc4)ccc3Cl)nc2c1 | MTT | – | 24 h | CC50 | > 400 µM
CC(C)(O)c1coc(S(=O)(=O)NC(=O)Nc2c3c(cc4c2CCC4)CCC3)c1 | MTT | 10 µM | 4 h | viability | 95.2%
CO[C@H]1C[C@@H](C[C@H](C)[C@H]2CC(=O)[C@@H](C)/C=C(\C)[C@H](O)[C@H](OC)C(=O)[C@@H](C)C[C@@H](C)/C=C/C=C/C=C(\C)[C@H](OC)C[C@H]3CC[C@H](C)[C@](O)(O3)C(=O)C(=O)N3CCCC[C@@H]3C(=O)O2)CC[C@@H]1OCCO (racemic) | MTT | – | 24 h | CC50 | 63.7 µM
CCn1cc(C(=O)NCCNCCO)c(=O)c2cc(OC)c(OCc3cc(F)cc(F)c3)cc21 | resazurin | – | 20 h | CC50 | > 32 µg/mL
CC/C(=C(\c1ccccc1)c1ccc(OCCN(C)C)cc1)c1ccccc1 | resazurin | – | 20 h | CC50 | 5.62 µM
